# Results pooled from the literature.
# Protocols differ between the studies behind these lines.
# Cell line: THP-1
SMILES,observed,action,method,time,setting,IC50
CCn1c(-c2nnc(NC(=O)c3cc4c([nH]c5ccccc54)c(-c4ccc(OC)cc4)n3)s2)cc2ccccc21,cell growth or viability,,MTT,72 h,,48.6 µM
CC(C)NC[C@@H](O)c1ccc(O)c(O)c1,TNF-α release,inhibitor,,17 h,LPS-stimulated,0.071 µM
C#CCSc1nc(Sc2nnnn2-c2ccccc2)c2nnn(Cc3ccc(OC)cc3)c2n1,cell growth or viability,,MTS,6 days,,2.52 µM
COc1cc2nccc(Oc3ccc(NC(=O)C4(C(=O)Nc5ccc(F)cc5)CC4)cc3)c2cc1OC,cell growth or viability,,trypan blue,72 h,,2.92 µM
CCn1c(-c2nnc(NC(=O)c3cc4c([nH]c5ccccc54)c(-c4cc(OC)c(OC)c(OC)c4)n3)s2)cc2ccccc21,cell growth or viability,,MTT,72 h,,40.2 µM
O=[N+]([O-])c1c[nH]nc1-c1nc(-c2ccc(Oc3ccc(I)cc3)cc2)no1,cell growth or viability,,LDH,24 h,,> 50 µg/mL
C=C1C(=O)O[C@H]2[C@H]1CC/C(C)=C/CC[C@@]1(C)O[C@@H]21,TNF-α release,inhibitor,,17 h,LPS-stimulated,1.3 µM
Cn1c(-c2nnc(NC(=O)c3cc4c([nH]c5ccccc54)c(-c4ccccc4)n3)s2)cc2ccccc21,cell growth or viability,,MTT,72 h,,14.2 µM
CC[C@@H](C)[C@H](N)C(=O)N1Cc2ccccc2C1,cell growth or viability,,ATP luminescence,48 h,,2.5 µM
O=C(Nc1nnc(-c2cc3ccccc3[nH]2)s1)c1cc2c([nH]c3ccccc32)c(-c2ccc(F)cc2)n1,cell growth or viability,,MTT,72 h,,6.11 µM
COc1cccc2c1C(=O)c1c(O)c3c(c(O)c1C2=O)C[C@@](O)(C(=O)CO)C[C@@H]3O[C@H]1C[C@H](N)[C@H](O)[C@H](C)O1,cell growth or viability,,MTT,48 h,,2.7 µg/mL
Nc1nc(Nc2ccc3c(c2)CC[C@@H](N2CCCC2)CC3)nn1-c1cc2c(nn1)-c1ccccc1CCC2,cell growth or viability,,trypan blue,72 h,,2.54 µM
CNCC(O)c1ccc(O)c(O)c1 (racemic),TNF-α release,inhibitor,,17 h,LPS-stimulated,0.15 µM
Cl.NCc1ccc(-c2nc(-c3ccc(Oc4ccc(C(F)(F)F)cc4)cc3)no2)cc1,cell growth or viability,,LDH,24 h,,4.4 µg/mL
O=C(Nc1nc2ccccc2n1CCN1CCOCC1)c1cccc([N+](=O)[O-])c1,TNF-α release,inhibitor,,17 h,LPS-stimulated,1.12 µM
N[C@@H](CC(=O)N1CCN(C(c2ccc(F)cc2)c2ccc(F)cc2)CC1)C(=O)N1Cc2ccccc2C1,cell growth or viability,,ATP luminescence,48 h,,2.74 µM
NC[C@H](O)c1ccc(O)c(O)c1,TNF-α release,inhibitor,,17 h,LPS-stimulated,0.1 µM
O=C(Nc1nnc(-c2cc3ccccc3[nH]2)s1)c1cc2c([nH]c3ccccc32)c(-c2ccc(Cl)cc2)n1,cell growth or viability,,MTT,72 h,,4.38 µM
NCCc1c[nH]cn1,TNF-α release,inhibitor,,17 h,LPS-stimulated,1.89 µM
Cn1c(-c2nnc(NC(=O)c3cc4c([nH]c5ccccc54)c(-c4ccc(F)cc4)n3)s2)cc2ccccc21,cell growth or viability,,MTT,72 h,,32.8 µM
